From ChEMBL document CHEMBL2331329, “Synthesis and biological evaluation of 2-(alkoxycarbonyl)-3-anilinobenzo[b]thiophenes and thieno[2,3-b]pyridines as new potent anticancer agents” (J Med Chem, 2013) come the findings set out here.

The nature of assay [1]: Cytotoxicity against human A549-T12 cells after 72 hrs by MTT assay. To be noted: A549, 72 h. Type of assay: functional, cell-based. In outline: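 Mean ± SE of at least three independent experiments. Resistance ratio = IC50 in resistant line/IC50 in nonresistant line.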
Background: Tetrazolium assays rely on reduction of a dye to a coloured formazan, in cell work by metabolically active cells.

Assay [2] deals with CCRF-CEM. The assay can be described thus: Resistance index, ratio of IC50 for human CEM/VBL100 cells to IC50 for human CEM cells. Type of assay: functional. In outline:
(§1)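 MTT viability test: 8 × 10^3 cells per well settled 18 h at 37 °C, 5% CO2, then given fresh medium with compound (from 10 mM DMSO stocks, final DMSO ≤0.25%) for 72 h. […] CEMVbl-100 is a vinblastine-selected P-gp line; LoVoDoxo is grown in Ham's F12 with 0.1 μg/mL doxorubicin. Resistance index = resistant IC50/parental IC50.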

The nature of assay [3]: Cytotoxicity against human CEM/VBL100 cells after 72 hrs by MTT assay. Type of assay: functional, cell-based. To be noted: CEM/VBL100, 72 h. In outline:
as §1

Assay [4] concerns CCRF-CEM. The experiment in a line: Cytotoxicity against human CEM cells after 72 hrs by MTT assay. Type of assay: functional, cell-based. In outline:
as §1

A further assay relates to MCF7. The experiment in a line: Cytotoxicity against human MCF7 cells after 72 hrs by MTT assay. Type of assay: functional, cell-based. To be noted: MCF7, 72 h.
In another assay the test system is HT-29. The experiment in a line: Cytotoxicity against human HT-29 cells after 72 hrs by MTT assay. Type of assay: functional, cell-based. To be noted: HT-29, 72 h.
Assay [5] can be described thus: Cytotoxicity against human SEM cells after 72 hrs by MTT assay. Type of assay: functional, cell-based. In outline:
(§2)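 Cells plated at 8 × 10^3 per well, 18 h at 37 °C, 5% CO2, then fresh medium with graded compound concentrations (DMSO ≤0.25%) for 72 h. Jurkat, SEM, HL-60 grown in RPMI-1640; A549, HeLa, HT-29, MCF-7 in DMEM; 10% FBS with penicillin/streptomycin. MTT viability read-out; IC50 vs 0.25% DMSO controls; mean ± SE of at least three independent experiments.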

A further assay deals with HL-60. The experiment in a line: Cytotoxicity against human HL60 cells after 72 hrs by MTT assay. Type of assay: functional, cell-based. To be noted: HL-60, 72 h.
Another assay relates to A549. The assay can be described thus: Cytotoxicity against human A549 cells after 72 hrs by MTT assay. Type of assay: functional, cell-based. To be noted: A549, 72 h.
The test system of a further assay is Jurkat. The experiment in a line: Cytotoxicity against human Jurkat cells after 72 hrs by MTT assay. Type of assay: functional, cell-based. In a few lines:
as §2

In another assay the test system is HeLa. The assay can be described thus: Cytotoxicity against human HeLa cells after 72 hrs by MTT assay. Type of assay: functional, cell-based.
Assay [6] in a line: Inhibition of bovine brain tubulin polymerization after 20 mins by turbidimetric analysis. Details: species or system Bos taurus. In a few lines: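 Bovine brain tubulin (10 μM) preincubated with varying compound concentrations in glutamate buffer at 30 °C, chilled to 0 °C, 0.4 mM GTP added, then warmed to 30 °C in a recording spectrophotometer.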
Assay [7] is filed under the species Bos taurus. The assay can be described thus: Displacement of [3H]colchicine from bovine brain tubulin at 5 uM after 20 mins by turbidimetric analysis. (In general: Loss of bound radioactivity is the signal in a displacement assay; it reports binding, not function.)
Assay [8] is filed under the species Bos taurus. The assay can be described thus: Displacement of [3H]colchicine from bovine brain tubulin at 1 uM after 20 mins by turbidimetric analysis.
Assay [9] is described as follows: Cytotoxicity against human LoVo/DX cells after 72 hrs by MTT assay. Type of assay: functional, cell-based. In a few lines: as §1
Assay [10] relates to LoVo. The assay can be described thus: Cytotoxicity against human LoVo cells after 72 hrs by MTT assay. Type of assay: functional, cell-based. In a few lines: as §1
Assay [11] deals with LoVo. The experiment in a line: Resistance index, ratio of IC50 for human LoVo/DX cells to IC50 for human LoVo cells. Type of assay: functional. In outline:
as §1

Assay [12] in a line: Antitumor activity against mouse BNL 1ME A.7R.1 cells xenografted in Balb/c mouse assessed as reduction in tumor growth at 5 mg/kg, ip QD for 7 days. Type of assay: functional. Details: scale not given: the % may be the effect or the level left. To be noted: route intraperitoneal. In outline:
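Male Balb/c mice, 8 weeks old, given 10^7 syngeneic BNL 1ME A.7R.1 hepatoma cells subcutaneously in the dorsal region in 200 μL PBS. Randomised to groups of five. Dosed intraperitoneally once daily for 7 days at 5 mg/kg in 0.9% NaCl with 5% PEG 400 and 0.5% Tween 80, against vehicle and CA-4P. Tumours measured daily by caliper, V = AB2/2; body weight recorded. Mean ± SEM.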

In general, IC50 refers to the midpoint of a concentration-inhibition curve. Molecule `CC(=O)O[C@H]1C(=O)[C@@]2(C)[C@H]([C@H](OC(=O)c3ccccc3)[C@]3(O)C[C@H](OC(=O)[C@H](O)[C@@H](NC(=O)c4ccccc4)c4ccccc4)C(C)=C1C3(C)C)[C@]1(OC(C)=O)CO[C@@H]1C[C@@H]2O` [PACLITAXEL] showed an IC50 in assay [1] of 0.0923 µM.
On to `CC[C@]1(O)C[C@@H]2CN(CCc3c([nH]c4ccccc34)[C@@](C(=O)OC)(c3cc4c(cc3OC)N(C)[C@H]3[C@@](O)(C(=O)OC)[C@H](OC(C)=O)[C@]5(CC)C=CCN6CC[C@]43[C@@H]65)C2)C1` [VINBLASTINE], for which, in the assay with CCRF-CEM [2], the “Ratio IC50” value is 105. In addition, the results for the IC50 (in assay [3]; with CCRF-CEM [4]) were 0.211 µM and 0.002 µM, respectively.
In the case of `COC(=O)c1sc2ncccc2c1Nc1cc(OC)c(OC)c(OC)c1`, the IC50 in the assay with MCF7 came to 2.64 µM; with HT-29, 0.542 µM; in assay [5] it was 0.348 µM; with HL-60, 2.92 µM; with A549 it was 3.85 µM; in the assay with Jurkat, 1.11 µM.
As to `COC(=O)c1sc2ccc(C)cc2c1Nc1cc(OC)c(OC)c(OC)c1`, the IC50 in the assay on MCF7 is 0.54 µM; in the assay on HT-29 it was 0.299 µM; in assay [5], 0.185 µM; with HeLa, 0.398 µM; in the assay with HL-60, 4.72 µM; in the assay on A549, 2.81 µM. Moreover, in the assay on Jurkat, the half-inhibitory concentration (IC50) came out at 0.727 µM.
Regarding `COC(=O)c1sc2c(C)cccc2c1Nc1cc(OC)c(OC)c(OC)c1`, the IC50 in the assay with MCF7 came to 4.55 µM; with HT-29, 0.552 µM; in assay [5], 1.63 µM; in the assay on HeLa, 1.73 µM; with HL-60, 4.27 µM; with A549 it was 3.93 µM.
For `COc1ccc(/C=C\c2cc(OC)c(OC)c(OC)c2)cc1O` [COMBRETASTATIN A4], the IC50 in assay [5] turned out to be 0.005 µM.
As usually defined, the inhibition is the relative decrease from the control value, in per cent. Regarding `CCOC(=O)c1sc2cc(OC)ccc2c1Nc1cc(OC)c(OC)c(OC)c1`, the IC50 in the assay with MCF7 was 0.0056 µM; in [5], 0.0102 µM; with HeLa, 0.00056 µM; in the assay with HL-60, 0.0316 µM; in assay [6] it was 0.81 µM; in the assay on A549, 0.0089 µM. Also, the midpoint of inhibition in the assay on Jurkat, the IC50, lay at 0.0033 µM. Also, the values for the inhibition in the assay listed under Bos taurus [7] and in the assay filed under Bos taurus [8] were 94% and 77%, respectively.
For the molecule `COC(=O)c1sc2cccc(C)c2c1Nc1cc(OC)c(OC)c(OC)c1`, the IC50 in the assay with MCF7 stood at 8.19 µM; in the assay with HT-29 it was 1.02 µM; in assay [5] it was 2.5 µM; in the assay on HeLa, 1.3 µM; with HL-60 it was 3.39 µM; with A549, 4.58 µM. This molecule also had an IC50 in the assay on Jurkat of 6.71 µM.
With `COc1cccc2c1C(=O)c1c(O)c3c(c(O)c1C2=O)C[C@@](O)(C(=O)CO)C[C@@H]3O[C@H]1C[C@H](N)[C@H](O)[C@H](C)O1` [DOXORUBICIN], the results for the IC50 (in [9]; in the assay with LoVo [10]) were 11.3 µM and 0.0956 µM, respectively. The “Ratio IC50” value in the assay with LoVo [11] stood at 118.
With `COC(=O)c1sc2cc(C)ccc2c1Nc1cc(OC)c(OC)c(OC)c1`, the IC50 with MCF7 was 0.0012 µM; in the assay on HT-29, 0.0019 µM; in assay [5], 0.0007 µM; in the assay with HeLa it was 0.00031 µM; in the assay with HL-60, 0.0205 µM; in assay [6] it was 1.2 µM. The values for the concentration for half-maximal inhibition (IC50) with A549 and with Jurkat were 0.0108 µM and 0.0006 µM, respectively. Also, the inhibition in the assay filed under Bos taurus [7] came out at 95%; in the assay listed under Bos taurus [8], 71%.
With `CCOC(=O)c1sc2ccccc2c1Nc1cc(OC)c(OC)c(OC)c1`, the IC50 in the assay with MCF7 was 6.39 µM; in the assay with HT-29 it was 1.61 µM; in [5], 1.9 µM; with HeLa it was 3.1 µM; with HL-60, 5.49 µM; with A549 it was 8.53 µM. Also, in the assay on Jurkat, the IC50 stood at 3.02 µM.
Turning to `COC(=O)c1sc2c(OC)cccc2c1Nc1cc(OC)c(OC)c(OC)c1`, the IC50 with MCF7 came to 0.095 µM; in the assay on HT-29, 0.0149 µM; in assay [5] it was 0.0023 µM; in the assay with HeLa, 0.0035 µM; in the assay on HL-60 it was 0.0256 µM; in assay [6] it was 0.76 µM. Moreover, the IC50 in the assay on A549 came to 0.033 µM; in the assay on Jurkat, 0.0565 µM. Also, the inhibition in the assay listed under Bos taurus [7] was 76%; in the assay listed under Bos taurus [8], 54%.
Turning to `CCOC(=O)c1sc2ncccc2c1Nc1cc(OC)c(OC)c(OC)c1`, the IC50 in the assay on MCF7 was found to be 5.28 µM; with HT-29 it was 2.26 µM; in [5] it was 1.85 µM; with HeLa, 2.1 µM; in the assay with HL-60 it was 6.1 µM; in the assay with A549 it was 7.16 µM. The molecule also yielded an IC50 in the assay with Jurkat of 8.45 µM.
With `CCOC(=O)c1sc2cccc(C)c2c1Nc1cc(OC)c(OC)c(OC)c1`, the IC50 with MCF7 turned out to be 4.15 µM; with HT-29, 3.61 µM; in assay [5], 1.93 µM; in the assay on HeLa, 2.52 µM; with HL-60, 7.38 µM; in the assay on A549 it was 6.25 µM. In the assay on Jurkat, this molecule registered an IC50 of 5.67 µM.
Turning to `COc1ccc(/C=C\c2cc(OC)c(OC)c(OC)c2)cc1OP(=O)([O-])[O-].[Na+].[Na+]` [FOSBRETABULIN DISODIUM], in assay [12], the Activity is 44.5%.
For the molecule `CCOC(=O)c1sc2cc(C)ccc2c1Nc1cc(OC)c(OC)c(OC)c1`, the IC50 came to 0.009 µM in the assay with MCF7; 0.006 µM in the assay with HT-29; 0.0015 µM in assay [5]; 0.00038 µM in the assay on HeLa; 0.0039 µM in the assay with HL-60; 1.1 µM in [6]. Further, the IC50 is 0.0072 µM in the assay on A549 and 0.0004 µM in the assay with Jurkat. In addition, the inhibition was 89% in the assay listed under Bos taurus [7] and 58% in the assay filed under Bos taurus [8].
For `COC(=O)c1sc2ccccc2c1Nc1cc(OC)c(OC)c(OC)c1`, the half-maximal inhibitory concentration (IC50) in the assay with MCF7 is 0.795 µM; in the assay with HT-29, 0.299 µM; in assay [5], 0.179 µM; in the assay on HeLa, 0.427 µM; in the assay with HL-60 it was 1.54 µM; in the assay on A549, 2.85 µM. Also, inhibition in the assay on Jurkat was half-maximal at 0.49 µM (IC50).
